What was measured:
MDA-MB-231 = assay: Cytotoxicity against human MDA-MB-231 cells after 72 hrs by MTT assay; format: functional, cell-based; details: MDA-MB-231, 72 h
Outline: (§1)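 Lines kept in RPMI-1640 with 10% FBS. Cells were seeded at 2×10³ per well and allowed to attach for 24 h at 37 °C. Medium was then replaced with medium holding serial dilutions from 100 mM DMSO stocks, with 0.1% DMSO as negative control, for 72 h at 37 °C. […] IC50 was fitted from the concentration series as the mean ± SD of three independent experiments run in duplicate.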

MCF7 = assay: Cytotoxicity against human MCF7 cells after 72 hrs by MTT assay; format: functional, cell-based; details: MCF7, 72 h; outline: as §1
MDA-MB-468 = assay: Cytotoxicity against human MDA-MB-468 cells after 72 hrs by MTT assay; format: functional, cell-based; details: MDA-MB-468, 72 h; outline: as §1
Hs-578T = assay: Cytotoxicity against human Hs578T cells after 72 hrs by MTT assay; format: functional, cell-based; outline: as §1
BT-549 [1] = assay: Cytotoxicity against human BT549 cells after 72 hrs by MTT assay; format: functional, cell-based; details: BT-549, 72 h; outline: as §1
T47D = assay: Cytotoxicity against human T47D cells after 72 hrs by MTT assay; format: functional, cell-based; outline: as §1
Tubulin (Sus scrofa) = Tubulin (Sus scrofa) (UniProt P02554+P02550); assay: Inhibition of pig brain tubulin polymerization at 10 uM by spectrophotometric analysis relative to control
Sequence of Tubulin (Sus scrofa) (P02550 whole entry, looked up): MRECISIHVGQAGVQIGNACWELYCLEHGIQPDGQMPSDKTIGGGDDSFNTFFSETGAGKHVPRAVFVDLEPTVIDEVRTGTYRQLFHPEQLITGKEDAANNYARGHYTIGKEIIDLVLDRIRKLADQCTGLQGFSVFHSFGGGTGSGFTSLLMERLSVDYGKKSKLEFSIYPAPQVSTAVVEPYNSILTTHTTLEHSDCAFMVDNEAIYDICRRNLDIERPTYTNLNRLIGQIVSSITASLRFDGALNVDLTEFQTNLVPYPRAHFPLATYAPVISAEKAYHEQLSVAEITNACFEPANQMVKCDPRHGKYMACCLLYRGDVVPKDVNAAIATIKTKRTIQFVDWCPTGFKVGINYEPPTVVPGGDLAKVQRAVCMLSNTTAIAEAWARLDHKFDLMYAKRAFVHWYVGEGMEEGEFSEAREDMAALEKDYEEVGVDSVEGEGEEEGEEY
Sequence of Tubulin (Sus scrofa) (P02554 whole entry, looked up): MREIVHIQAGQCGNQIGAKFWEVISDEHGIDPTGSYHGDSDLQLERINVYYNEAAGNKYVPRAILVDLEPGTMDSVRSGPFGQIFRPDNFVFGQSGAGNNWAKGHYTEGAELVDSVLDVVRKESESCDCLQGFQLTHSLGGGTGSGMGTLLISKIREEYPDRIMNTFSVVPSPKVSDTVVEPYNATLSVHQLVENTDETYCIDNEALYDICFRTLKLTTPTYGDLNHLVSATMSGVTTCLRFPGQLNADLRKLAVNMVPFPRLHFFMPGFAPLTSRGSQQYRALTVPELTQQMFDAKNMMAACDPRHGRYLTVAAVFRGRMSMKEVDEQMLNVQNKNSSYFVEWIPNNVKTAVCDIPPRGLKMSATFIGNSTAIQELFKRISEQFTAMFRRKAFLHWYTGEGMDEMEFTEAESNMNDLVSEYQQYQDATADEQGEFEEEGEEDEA
Outline: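 Tubulin polymerization inhibition was measured with compounds at a final concentration of 10 µM.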

BT-549 [2] = assay: Cell cycle arrest in human BT549 cells assessed as accumulation of cells at S phase at 8 uM after 24 hrs by propidium iodide staining-based flow cytometric analysis (reference value: 25.84%); format: functional
BT-549 [3] = assay: Cell cycle arrest in human BT549 cells assessed as accumulation of cells at G2/M phase at 8 uM after 24 hrs by propidium iodide staining-based flow cytometric analysis (reference value: 8.88%); format: functional
BT-549 [4] = assay: Cell cycle arrest in human BT549 cells assessed as accumulation of cells at G0/G1 phase at 8 uM after 24 hrs by propidium iodide staining-based flow cytometric analysis (reference value: 65.28%); format: functional

inhibition (Tubulin (Sus scrofa))	SMILES	IC50 (MDA-MB-231)	IC50 (MCF7)	IC50 (MDA-MB-468)	IC50 (Hs-578T)	IC50 (BT-549 [1])	IC50 (T47D)	Activity (BT-549 [2])	Activity (BT-549 [3])	Activity (BT-549 [4])
–	COc1ccc2c(NC(=O)c3cc(OC)c(OC)c(OC)c3)c(C(=O)c3ccccc3)[nH]c2c1	> 100 µM	> 100 µM	> 100 µM	> 100 µM	> 100 µM	> 100 µM	–	–	–
–	COc1cc(C(=O)Nc2c(C(=O)c3ccc(-c4ccccc4)cc3)[nH]c3cc(C)ccc23)cc(OC)c1OC	18.2 µM	> 100 µM	> 100 µM	> 100 µM	> 100 µM	> 100 µM	–	–	–
15%	COc1cc(C(=O)Nc2c(C(=O)c3ccc(Cl)cc3)[nH]c3cc(C)ccc23)cc(OC)c1OC	3.22 µM	3.85 µM	4.12 µM	3.59 µM	4.81 µM	6.25 µM	–	–	–
–	COc1cc(C(=O)Nc2c(C(=O)c3cccs3)[nH]c3cc(Cl)ccc23)cc(OC)c1OC	> 100 µM	47.5 µM	15.3 µM	49.2 µM	37.5 µM	31.4 µM	–	–	–
25%	COc1ccc(C(=O)c2[nH]c3cc(OC)ccc3c2NC(=O)c2cc(OC)c(OC)c(OC)c2)cc1	48.8 µM	79.3 µM	26.4 µM	10.4 µM	18.2 µM	6.3 µM	–	–	–
37%	COc1cc(C(=O)Nc2c(C(=O)c3ccc(Br)cc3)[nH]c3ccccc23)cc(OC)c1OC	6.47 µM	7.14 µM	7.87 µM	7.52 µM	10.3 µM	9.55 µM	–	–	–
–	COc1cc(C(=O)Nc2c(C(=O)c3ccc(-c4ccccc4)cc3)[nH]c3ccccc23)cc(OC)c1OC	> 100 µM	> 100 µM	> 100 µM	22.2 µM	> 100 µM	> 100 µM	–	–	–
–	COc1cc(C(=O)Nc2c(C(=O)c3ccc(F)cc3)[nH]c3cc(Cl)ccc23)cc(OC)c1OC	46.6 µM	61.1 µM	> 100 µM	> 100 µM	35.5 µM	76.2 µM	–	–	–
30%	COc1ccc(C(=O)c2[nH]c3cc(Cl)ccc3c2NC(=O)c2cc(OC)c(OC)c(OC)c2)cc1O	22.2 µM	32.6 µM	23.2 µM	4.35 µM	7.48 µM	9.28 µM	–	–	–
47%	COc1ccc(C(=O)c2[nH]c3cc(Cl)ccc3c2NC(=O)c2cc(OC)c(OC)c(OC)c2)cc1	9.17 µM	17.6 µM	8.61 µM	15.9 µM	11.1 µM	11.1 µM	–	–	–
41%	COc1cc(C(=O)Nc2c(C(=O)c3ccccc3)[nH]c3cc(Cl)ccc23)cc(OC)c1OC	32.7 µM	51.8 µM	11 µM	> 100 µM	26.9 µM	45.5 µM	–	–	–
–	COc1cc(C(=O)Nc2c(C(=O)c3ccc(F)c(F)c3)[nH]c3cc(Cl)ccc23)cc(OC)c1OC	> 100 µM	10.1 µM	> 100 µM	64.6 µM	51.2 µM	> 100 µM	–	–	–
36%	COc1cc(C(=O)Nc2c(C(=O)c3ccc(C)cc3)[nH]c3cc(Cl)ccc23)cc(OC)c1OC	33.6 µM	34.3 µM	5.79 µM	14.2 µM	25.1 µM	16.6 µM	–	–	–
–	COc1cc(C(=O)Nc2c(C(=O)c3ccccc3)[nH]c3ccccc23)cc(OC)c1OC	17.2 µM	> 100 µM	> 100 µM	> 100 µM	> 100 µM	> 100 µM	–	–	–
–	COc1cc(C(=O)Nc2c(C(=O)c3ccccc3)[nH]c3cc(C)ccc23)cc(OC)c1OC	16.6 µM	32.7 µM	> 100 µM	49.1 µM	42.3 µM	> 100 µM	–	–	–
–	COc1ccc2c(NC(=O)c3cc(OC)c(OC)c(OC)c3)c(C(=O)c3ccc(C)cc3)[nH]c2c1	> 100 µM	> 100 µM	> 100 µM	> 100 µM	> 100 µM	> 100 µM	–	–	–
17%	COc1cc(C(=O)Nc2c(C(=O)c3ccc(F)cc3)[nH]c3cc(C)ccc23)cc(OC)c1OC	5.17 µM	8.89 µM	6.16 µM	8.95 µM	8.66 µM	5.72 µM	–	–	–
–	COc1cc(C(=O)Nc2c(C(=O)c3ccc(C)cc3)[nH]c3cc(C)ccc23)cc(OC)c1OC	33.4 µM	69.5 µM	75.1 µM	43.7 µM	69.8 µM	40.2 µM	–	–	–
–	COc1cccc(C(=O)c2[nH]c3cc(Cl)ccc3c2NC(=O)c2cc(OC)c(OC)c(OC)c2)c1	> 100 µM	> 100 µM	> 100 µM	> 100 µM	> 100 µM	52.4 µM	–	–	–
–	COc1cc(C(=O)Nc2c(C(=O)c3ccc(F)cc3)[nH]c3ccccc23)cc(OC)c1OC	50.8 µM	77.9 µM	> 100 µM	> 100 µM	42.6 µM	60.9 µM	–	–	–
25%	COc1cc(C(=O)Nc2c(C(=O)c3cccc(Br)c3)[nH]c3cc(Cl)ccc23)cc(OC)c1OC	26.8 µM	23 µM	20.8 µM	4.1 µM	8.42 µM	14.1 µM	–	–	–
–	COc1cc(C(=O)Nc2c(C(=O)c3ccc(C)cc3)[nH]c3ccccc23)cc(OC)c1OC	12.6 µM	50 µM	14.5 µM	50.5 µM	17.1 µM	20.1 µM	–	–	–
20%	COc1ccc(C(=O)c2[nH]c3ccccc3c2NC(=O)c2cc(OC)c(OC)c(OC)c2)cc1	35 µM	10.7 µM	7.09 µM	> 100 µM	10.4 µM	5.56 µM	–	–	–
–	COc1ccc(/C=C\c2cc(OC)c(OC)c(OC)c2)cc1O [COMBRETASTATIN A4]	0.00317 µM	0.003 µM	0.00155 µM	0.00136 µM	0.00171 µM	0.00189 µM	18.2%	72.9%	8.9%
–	COc1cc(C(=O)Nc2c(C(=O)c3cccs3)[nH]c3ccccc23)cc(OC)c1OC	> 100 µM	> 100 µM	> 100 µM	29.6 µM	> 100 µM	> 100 µM	–	–	–
–	COc1cc(C(=O)Nc2c(C(=O)c3ccco3)[nH]c3cc(Cl)ccc23)cc(OC)c1OC	> 100 µM	> 100 µM	> 100 µM	> 100 µM	> 100 µM	> 100 µM	–	–	–
–	COc1cc(C(=O)Nc2c(C(=O)c3ccc4ccccc4c3)[nH]c3cc(C)ccc23)cc(OC)c1OC	> 100 µM	> 100 µM	> 100 µM	53.3 µM	39.8 µM	> 100 µM	–	–	–
–	COc1cccc(C(=O)c2[nH]c3ccccc3c2NC(=O)c2cc(OC)c(OC)c(OC)c2)c1	> 100 µM	> 100 µM	> 100 µM	9.06 µM	65.5 µM	53.4 µM	–	–	–
–	COc1cc(C(=O)Nc2c(C(=O)c3cccs3)[nH]c3cc(C)ccc23)cc(OC)c1OC	> 100 µM	> 100 µM	> 100 µM	> 100 µM	> 100 µM	> 100 µM	–	–	–

Source: ChEMBL document CHEMBL4382246, “Synthesis, biological evaluation, and molecular docking investigation of 3-amidoindoles as potent tubulin polymerization inhibitors” (Eur J Med Chem, 2019)
